SMILES strings stand for the structures. A value given as a limit tells only on which side of the number the result lay.

The target of one assay is T1, Tyrosinase (Agaricus bisporus, UniProt O42713).
T1 sequence (O42713 whole entry): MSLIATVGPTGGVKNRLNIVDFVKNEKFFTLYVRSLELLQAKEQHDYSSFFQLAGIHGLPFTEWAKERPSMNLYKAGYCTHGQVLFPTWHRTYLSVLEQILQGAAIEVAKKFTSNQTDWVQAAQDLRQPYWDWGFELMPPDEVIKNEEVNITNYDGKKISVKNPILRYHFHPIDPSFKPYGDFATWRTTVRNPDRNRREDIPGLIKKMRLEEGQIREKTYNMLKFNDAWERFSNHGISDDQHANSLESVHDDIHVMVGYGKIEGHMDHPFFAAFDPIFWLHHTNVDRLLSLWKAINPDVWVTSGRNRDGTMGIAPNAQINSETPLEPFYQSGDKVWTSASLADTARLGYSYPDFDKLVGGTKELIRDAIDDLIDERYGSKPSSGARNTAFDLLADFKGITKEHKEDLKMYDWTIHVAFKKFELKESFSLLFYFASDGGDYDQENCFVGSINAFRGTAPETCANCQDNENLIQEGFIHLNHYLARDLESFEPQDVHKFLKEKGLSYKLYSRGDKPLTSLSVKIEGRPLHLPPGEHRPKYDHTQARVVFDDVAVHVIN
Nature of the assay: Inhibition of mushroom tyrosinase after 30 mins.
For orientation: IC50 means the point on the concentration scale where inhibition reaches its midpoint. For the compound `COc1cc(-c2ccc(C)c(O)c2)cc(OC)c1OC`, the IC50 is more than 2000 µM. Consider `COc1cc(-c2cc(F)cc(F)c2)cc(OC)c1OC`, for which the 50% inhibitory concentration (IC50) is more than 2000 µM.

Compound `COc1cc(-c2ccc(F)cc2F)cc(OC)c1OC` returned an IC50 of more than 2000 µM. As for `COc1cc(-c2ccc(F)c(F)c2)cc(OC)c1OC`, the IC50 is more than 2000 µM.

In turn, `COc1cc(-c2cccc(O)c2)cc(OC)c1OC` registered a concentration for half-maximal inhibition (IC50) of more than 2000 µM. The compound `COc1cc(-c2ccccc2C)cc(OC)c1OC` came in with a half-inhibitory concentration (IC50) of more than 2000 µM.

`COc1cc(-c2ccc(C=O)c(O)c2)cc(OC)c1O` had a concentration for half-maximal inhibition (IC50) of 60 µM. Compound `COc1cc(-c2ccc(C)c(O)c2)cc(OC)c1O` gave a concentration for half-maximal inhibition (IC50) of 90 µM. Compound `COc1cc(-c2cc(F)cc(F)c2)cc(OC)c1O` came in with a 50% inhibitory concentration (IC50) of 80 µM. In turn, `COc1cc(-c2ccc(F)cc2F)cc(OC)c1O` registered a half-inhibitory concentration (IC50) of 60 µM. The same measure, in the same setting: next, `COc1cc(-c2ccc(F)c(F)c2)cc(OC)c1O`: 70 µM; `COc1cc(-c2cccc(OC)c2F)cc(OC)c1O`: 60 µM. As to `COc1cc(-c2cccc(O)c2F)cc(OC)c1O`, it took 80 µM to reach half-maximal inhibition (IC50). Take `COc1cc(-c2cccc(O)c2)cc(OC)c1O`: half-maximal inhibition (IC50) required 90 µM. This IC50 and that of the compound before are within 1.5-fold of each other.

Regarding `COc1cc(-c2ccccc2C)cc(OC)c1O`, the IC50 came out at 170 µM. `COc1cc(-c2ccc(C(=O)O)cc2)cc(OC)c1O` came in with an IC50 of 50 µM. On the same count and under the same terms, next, `COc1cc(-c2ccc(C=O)c(OCc3ccccc3)c2)cc(OC)c1OC`: more than 2000 µM. `COc1cc(-c2ccc(C=O)c(O)c2)cc(OC)c1OC` had an IC50 of more than 2000 µM. Compound `COc1cc(-c2ccc(C(=O)O)c(OCc3ccccc3)c2)cc(OC)c1OC` came in with an IC50 of more than 2000 µM. On the same count and under the same terms, next, `COc1cc(-c2ccc(C(=O)O)c(O)c2)cc(OC)c1OC`: more than 2000 µM; `CCOC(=O)c1ccc(-c2cc(OC)c(OC)c(OC)c2)cc1O`: more than 2000 µM; `COc1cc(-c2ccc(C(=O)NCc3ccccc3)c(OCc3ccccc3)c2)cc(OC)c1OC`: more than 2000 µM. As for `COc1cccc(-c2cc(OC)c(OC)c(OC)c2)c1F`, the IC50 is more than 2000 µM. In turn, `COc1ccc(C(C)=O)cc1-c1cc(OC)c(OC)c(OC)c1` gave an IC50 of more than 2000 µM.

In turn, `COc1ccc(C(C)O)cc1-c1cc(OC)c(OC)c(OC)c1` (configuration not stated) gave a half-inhibitory concentration (IC50) of more than 2000 µM. Same read-out and setting: next, `COc1cc(-c2cccc(OCc3ccccc3)c2)cc(OC)c1OC`: 550 µM; `COc1cc(-c2ccc(C(=O)O)cc2)cc(OC)c1OC`: more than 2000 µM.

The compound `CCCCNC(=O)c1ccc(-c2cc(OC)c(OC)c(OC)c2)cc1` had a 50% inhibitory concentration (IC50) of more than 2000 µM.

`COc1cc(-c2ccc(C(=O)NCc3ccccc3)cc2)cc(OC)c1OC` registered a half-maximal inhibitory concentration (IC50) of more than 2000 µM. `COc1cc(-c2ccc(O)c(OCc3ccccc3)c2)cc(OC)c1OC` yielded a half-inhibitory concentration (IC50) of 170 µM. With `COc1cc(-c2ccc(C(=O)O)c(O)c2)cc(OC)c1O`, the IC50 is 20 µM. `CCOC(=O)c1ccc(-c2cc(OC)c(O)c(OC)c2)cc1O`: the IC50 came out at 50 µM. Regarding `COc1cc(-c2ccc(C(=O)NCc3ccccc3)c(O)c2)cc(OC)c1O`, the IC50 was 30 µM.

Compound `COc1ccc(C(C)=O)cc1-c1cc(OC)c(O)c(OC)c1` came in with an IC50 of 140 µM.

Compound `COc1ccc(C(C)O)cc1-c1cc(OC)c(O)c(OC)c1` (configuration not stated) showed an IC50 of 190 µM. This IC50 and that of the compound before are within 1.5-fold of each other. With `CCCCNC(=O)c1ccc(-c2cc(OC)c(O)c(OC)c2)cc1`, half-maximal inhibition (IC50) was put at 70 µM.

`COc1cc(-c2ccc(C(=O)NCc3ccccc3)cc2)cc(OC)c1O` came in with an IC50 of 120 µM. In the case of `COc1cc(-c2ccc(O[C@@H]3O[C@H](CO)[C@@H](O)[C@H](O)[C@H]3O)c(O)c2)cc(OC)c1O` [FORTUNEANOSIDE E], the half-inhibitory concentration (IC50) stood at 140 µM.

For a further assay, the target named is T1, Tyrosinase. The assay is described as follows: Competitive inhibition of mushroom tyrosinase after 30 mins by Lineweaver-Burke double reciprocal plot analysis. The method, boiled down:
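Inhibition type and Ki were determined with respect to L-tyrosine as substrate, using mushroom tyrosinase with dopachrome read-out at 492 nm. Incubation was 30 min at 37 °C in 25 mM PBS, pH 6.8.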
What is called Ki is a measure of affinity in units of concentration, obtained from inhibition or displacement. High values mean lower affinity, low ones higher affinity. Compound `COc1cc(-c2ccc(C(=O)O)cc2)cc(OC)c1O` yielded a Ki of 38 µM. Consider `COc1cc(-c2ccc(C(=O)O)c(O)c2)cc(OC)c1O`, for which the Ki turned out to be 15 µM. For `COc1cc(-c2ccc(C(=O)NCc3ccccc3)c(O)c2)cc(OC)c1O`, the Ki is 60 µM. The compound `CCCCNC(=O)c1ccc(-c2cc(OC)c(O)c(OC)c2)cc1` came in with an inhibition constant (Ki) of 31 µM.

(Values after ChEMBL document CHEMBL1240521, “Design and synthesis of biphenyl derivatives as mushroom tyrosinase inhibitors” (Bioorg Med Chem, 2010).)
